Measurements taken from ChEMBL document CHEMBL3526142, “Biotransformation of a novel antimitotic agent, I-387, by mouse, rat, dog, monkey, and human liver microsomes and in vivo pharmacokinetics in mice” (Drug Metab Dispos, 2011).

Assays:
[1] = Oral bioavailability in ICR mouse at 1 mg/kg via gavage after 30 mins by LC-MS/MS analysis; type: ADME, organism-based; settings: in vivo
Outline: (§1)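 Male ICR mice (5–6 weeks, 20–25 g) dosed by gavage in 10% DMSO in PEG300. Three to four mice per time point were euthanized under isoflurane and blood taken from the posterior vena cava. Plasma was acetonitrile-precipitated and analysed by LC-MS/MS (MRM m/z 388.2→192). Tmax read by visual inspection. F = (AUC_oral × dose_iv)/(AUC_iv × dose_oral), with AUC_inf by trapezoidal rule; n = 3/dose group.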

[2] = AUC (infinity) in ICR mouse at 15 mg/kg, po via gavage by LC-MS/MS analysis; type: ADME, organism-based; design: time infinity, dose 15 mg/kg, route oral; settings: plasma
Outline: (§2)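 Male ICR mice (5–6 weeks, 20–25 g), single doses of 1, 5 or 15 mg/kg in 10% DMSO/PEG300, given iv by tail vein, ip, or orally by gavage. Three to four mice per time point, euthanized under isoflurane, blood drawn from posterior vena cava. Plasma protein precipitated with acetonitrile containing internal standard, then LC-MS/MS (MRM m/z 388.2→192). Noncompartmental analysis of mean concentration-time data, AUCinf by trapezoidal rule with extrapolation, CL = dose/AUCinf, Cmax read from the curve. F = (AUCnon-iv × dose iv)/(AUCiv × dose non-iv). n = 3 per dose group.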

[3] = Mean residence time (infinity) in ICR mouse at 1 mg/kg, po via gavage by LC-MS/MS analysis; type: ADME, organism-based; design: dose 1 mg/kg, route oral; settings: in vivo; outline: as §2
Liver microsome [4] = test: Drug level in rat liver microsomes assessed as compound retention time treated with 0.5 uM I-387 after 2 hrs by LC-MS/MS analysis; type: ADME
Outline: (§3)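 Pooled liver microsomes (1 mg/ml protein) incubated with 0.5 µM substrate and 3 mM NADPH in 65 mM potassium phosphate, pH 7.4, 1% methanol, at 37°C for 2 h. Stopped with ice-cold acetonitrile containing internal standard, centrifuged. Supernatant analysed by LC-MS/MS on a C18 column, 15-min gradient, with product ion scans for metabolite identification.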

[5] = Metabolic stability in rat liver microsomes assessed as half life during phase 1 at 0.5 uM by LC-MS/MS analysis in presence of 3 mM NADPH and absence of UDPGA; type: ADME; settings: read-out: alphat1/2
Outline: (§4)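 Pooled liver microsomes at 1 mg/ml protein with 3 mM NADPH, 0.5 μM substrate in 65 mM potassium phosphate pH 7.4, 1% methanol, 37°C. Incubations stopped at 10, 20, 30, 60 and 90 min with ice-cold acetonitrile plus internal standard, then LC-MS/MS of parent remaining relative to time 0. Half-life from a two-parameter single exponential decay fit; n = 2 to 3.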

[6] = AUC (infinity) in ICR mouse at 1 mg/kg, ip by LC-MS/MS analysis; type: ADME, organism-based; design: time infinity, dose 1 mg/kg, route intraperitoneal; settings: plasma; outline: as §2
[7] = Volume of distribution at steady state in ICR mouse at 15 mg/kg, iv by LC-MS/MS analysis; type: ADME, organism-based; design: dose 15 mg/kg, route intravenous; settings: in vivo, read-out: Vdss
Outline: (§5)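 Tail-vein injection in male ICR mice (5–6 weeks), vehicle 10% DMSO in PEG300. Serial terminal sampling of 3–4 mice per time point, with posterior vena cava blood. Plasma was acetonitrile-precipitated and measured by LC-MS/MS. Noncompartmental analysis of mean data: t1/2 = ln2/λz, CL = dose/AUC_inf, Vd_ss = CL × MRT_inf; n = 3/dose group.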

[8] = Cmax in ICR mouse at 5 mg/kg, ip by LC-MS/MS analysis; type: ADME, organism-based; design: dose 5 mg/kg, route intraperitoneal; settings: in vivo; outline: as §2
[9] = Terminal half life in ICR mouse at 5 mg/kg, po via gavage by LC-MS/MS analysis; type: ADME, organism-based; design: dose 5 mg/kg, route oral; settings: in vivo, read-out: beta t1/2 (converted)
Outline: (§6)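 Male ICR mice (20–25 g) given the compound intraperitoneally or by gavage in 10% DMSO/PEG300. Three to four mice were sacrificed per time point and plasma collected from the vena cava. Plasma was precipitated with acetonitrile containing internal standard and analysed by LC-MS/MS. Noncompartmental analysis of mean concentration-time data: terminal t1/2 = ln2/λz; Tmax by inspection; n = 3/dose group.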

[10] = Terminal half life in ICR mouse at 1 mg/kg, ip by LC-MS/MS analysis; type: ADME, organism-based; design: dose 1 mg/kg, route intraperitoneal; settings: in vivo, read-out: beta t1/2 (converted); outline: as §6
[11] = Metabolic stability in human liver microsomes assessed as half life during phase 1 at 0.5 uM by LC-MS/MS analysis in presence of 3 mM NADPH and absence of UDPGA; type: ADME; settings: read-out: alphat1/2
Outline: (§7)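 Pooled liver microsomes (1 mg/ml) incubated with 0.5 µM substrate and 3 mM NADPH in 65 mM potassium phosphate, pH 7.4, 1% methanol, at 37°C. The phase I+II set also had 5 mM UDPGA, 5 mM D-saccharolactone, 50 µg/ml alamethicin and 3 mM MgCl2. Stopped at 10–90 min with cold acetonitrile plus internal standard. Parent remaining by LC-MS/MS relative to time 0. t1/2 from a two-parameter single exponential decay fit; n = 2–3.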

[12] = Cmax in ICR mouse at 5 mg/kg, iv by LC-MS/MS analysis; type: ADME, organism-based; design: dose 5 mg/kg, route intravenous; settings: in vivo; outline: as §2
[13] = AUC (infinity) in ICR mouse at 5 mg/kg, po via gavage by LC-MS/MS analysis; type: ADME, organism-based; design: time infinity, dose 5 mg/kg, route oral; settings: plasma; outline: as §2
[14] = Terminal half life in ICR mouse at 15 mg/kg, po via gavage by LC-MS/MS analysis; type: ADME, organism-based; design: dose 15 mg/kg, route oral; settings: in vivo, read-out: beta t1/2 (converted); outline: as §6
[15] = Tmax in ICR mouse at 15 mg/kg, po by LC-MS/MS analysis; type: ADME, organism-based; design: dose 15 mg/kg, route oral; settings: in vivo; outline: as §1
[16] = Terminal half life in ICR mouse at 15 mg/kg, iv by LC-MS/MS analysis; type: ADME, organism-based; design: dose 15 mg/kg, route intravenous; settings: in vivo, read-out: beta t1/2 (converted); outline: as §5
[17] = Plasma concentration in ICR mouse at 15 mg/kg, ip measured for 30 hrs by LC-MS/MS analysis; type: ADME, organism-based; design: dose 15 mg/kg, route intraperitoneal
Outline: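 Male ICR mice given 15 mg/kg intraperitoneally in 10% DMSO/PEG300. Plasma from 3–4 mice per time point was collected via the posterior vena cava, protein-precipitated with acetonitrile plus internal standard, and quantified by LC-MS/MS (MRM m/z 388.2→192).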

[18] = Metabolic stability in mouse liver microsomes assessed as half life during phase 1 at 0.5 uM by LC-MS/MS analysis in presence of 3 mM NADPH and absence of UDPGA; type: ADME; settings: read-out: alphat1/2; outline: as §4
[19] = Metabolic stability in dog liver microsomes assessed as half life during phase 1 and 2 at 0.5 uM by LC-MS/MS analysis in presence of 3 mM NADPH and […] UDPGA; type: ADME, Canis lupus familiaris; settings: read-out: alphat1/2
[20] = Clearance in ICR mouse at 1 mg/kg, iv by LC-MS/MS analysis; type: ADME, organism-based; design: dose 1 mg/kg, route intravenous; settings: in vivo; outline: as §2
[21] = Antitumor activity against human PC3 cells xenografted in nu/nu mouse assessed as decrease in tumor growth at 10 mg/kg, ip 2 days per week for weeks; type: functional; settings: PC-3, ip, 48 h, route intraperitoneal
Liver microsome [22] = test: Drug metabolism in dog liver microsomes assessed as (3-(1H-indol-2-yl)phenyl)(3,4,5-trimethoxyphenyl)methanol formation at 0.5 uM after 2 hrs by LC-MS/MS analysis in presence of 3 mM NADPH; type: ADME, Canis lupus familiaris; outline: as §3
[23] = Metabolic stability in dog liver microsomes assessed as half life during phase 1 at 0.5 uM by LC-MS/MS analysis in presence of 3 mM NADPH and absence of UDPGA; type: ADME, Canis lupus familiaris; settings: read-out: alphat1/2; outline: as §7
[24] = Terminal half life in ICR mouse at 5 mg/kg, iv by LC-MS/MS analysis; type: ADME, organism-based; design: dose 5 mg/kg, route intravenous; settings: in vivo, read-out: beta t1/2 (converted); outline: as §5

bioavailability [1]: 24%
AUC(0-inf) [2]: 1.07 µg·h/mL
MRT inf [3]: 9 h
Retention_time (Liver microsome [4]): 11.3 min
half-life at 0.5 µM [5]: 0.7 h
AUC(0-inf) [6]: 0.4 µg·h/mL
Vd [7]: 9.8 L/kg
Cmax [8]: 1.44 µg/mL
half-life [9]: 7.7 h
half-life [10]: 8 h
half-life at 0.5 µM [11]: 0.4 h
Cmax [12]: 2.86 µg/mL
AUC(0-inf) [13]: 0.517 µg·h/mL
half-life [14]: 7.9 h
Tmax [15]: 0.5 h
half-life [16]: 8.9 h
concentration at 30 h [17]: > 0.071 µg/mL
half-life at 0.5 µM [18]: 0.617 h
half-life at 0.5 µM [19]: 0.55 h
clearance [20]: 1.62 L/h/kg
Drug metabolism (Liver microsome [22]): metabolite_detected
half-life at 0.5 µM [23]: 0.483 h
half-life [24]: 4.3 h
SMILES: COc1cc(C(=O)c2cccc(-c3cc4ccccc4[nH]3)c2)cc(OC)c1OC
inhibition in vivo at 10 mg/kg [21]: 68%
